Experimental data taken from ChEMBL document CHEMBL2346560, “Structure and function of a potent lipopolysaccharide-binding antimicrobial and anti-inflammatory peptide” (J Med Chem, 2013).
In brackets after ≈: the same amount, converted by molar mass. Activity calls are given as the source filed them. The rule behind the calls is not given here. Bridge positions count the residues as written; N and C are the ends. Peptide text beside a SMILES is read from it.

Tests used:
RAW264.7 [1] = test: Cytotoxicity against mouse RAW264.7 cells at 50 ug/mL after 24 hrs by MTT assay relative to control; type: cell-based; conditions: raw264.7, 24 h
Candida albicans [2] = test: Antifungal activity against Candida albicans ATCC 2002 treated with PBS after 16 hrs by broth dilution method; type: functional; conditions: ATCC 2002, 16 h
Summary of the method: (§1)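 Salt sensitivity of the MIC. Peptide was tested in water, NaCl, CaCl2, MgCl2 or PBS (Na2HPO4-NaH2PO4, pH 7.4), with every salt at 150 mM. Values are means of three independent experiments, each run in duplicate.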

Staphylococcus aureus [3] = test: Antibacterial activity against Staphylococcus aureus ATCC 2592 treated with NaCl after 16 hrs by broth dilution method; type: functional; conditions: ATCC 2592, 16 h; summary of the method: as §1
Staphylococcus aureus [4] = test: Antibacterial activity against ampicillin, benzylpencillin-resistant Staphylococcus aureus 08A875 after 16 hrs by broth dilution method; type: functional; conditions: 08A875, 16 h
Summary of the method: (§2)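 MIC read-out, reported in µg/mL with µM equivalents. Each value is the mean of three independent experiments, each run in duplicate.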

Escherichia coli [5] = test: Bactericidal activity against Escherichia coli ATCC 25922 at MIC after 40 mins by colony counting assay (reference value: 131.7 CFU); type: functional
Escherichia coli [6] = test: Antibacterial activity against ampicillin, benzylpencillin-resistant Escherichia coli 08A852 after 16 hrs by broth dilution method; type: functional; conditions: 08A852, 16 h; summary of the method: as §2
Staphylococcus aureus [7] = test: Antibacterial activity against Staphylococcus aureus ATCC 2592 treated with PBS after 16 hrs by broth dilution method; type: functional; conditions: ATCC 2592, 16 h; summary of the method: as §1
Candida albicans [8] = test: Antifungal activity against ampicillin, benzylpencillin-resistant Candida albicans 08022821 after 16 hrs by broth dilution method; type: functional; conditions: Candida albicans, 08022821, 16 h; summary of the method: as §2
[9] = Toxicity in human RBC assessed as induction of hemolysis after 30 mins; type: cell-based; conditions: erythrocyte, 0.5 h
Summary of the method: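 Human red blood cells incubated with peptide. Hemoglobin release read as absorbance at 540 nm and expressed against 1% Triton X-100 as positive control.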

Candida albicans [10] = test: Antifungal activity against Candida albicans ATCC 2002 treated with NaCl after 16 hrs by broth dilution method; type: functional; conditions: ATCC 2002, 16 h; summary of the method: as §1
Pseudomonas aeruginosa [11] = test: Antibacterial activity against Pseudomonas aeruginosa ATCC 27853 treated with PBS after 16 hrs by broth dilution method; type: functional; conditions: ATCC 27853, 16 h; summary of the method: as §1
Escherichia coli [12] = test: Bactericidal activity against Escherichia coli ATCC 25922 at MIC after 20 mins by colony counting assay (reference value: 79.3 CFU); type: functional
Escherichia coli [13] = test: Bactericidal activity against Escherichia coli ATCC 25922 at 10 times MIC after 60 mins by colony counting assay (reference value: 296 CFU); type: functional
Escherichia coli [14] = test: Antibacterial activity against Escherichia coli 08A852 assessed as cell swelling after 30 mins by scanning electron microscopic analysis; type: functional, organism-based
Summary of the method: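 E. coli (about 2 × 10^7 CFU/mL) was exposed to peptide at 1 × MIC, 37 °C, 30 min, beside an untreated control. Cells were pelleted, fixed in 2.5% buffered glutaraldehyde (4 °C, 2 h), post-fixed in 1% osmium tetroxide (2 h), dehydrated through graded ethanol, frozen in tert-butyl alcohol and vacuum-dried, then imaged by SEM.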

Candida albicans [15] = test: Antifungal activity against Candida albicans ATCC 2002 treated with MgCl2 after 16 hrs by broth dilution method; type: functional; conditions: ATCC 2002, 16 h; summary of the method: as §1
Escherichia coli [16] = test: Bactericidal activity against Escherichia coli ATCC 25922 at MIC after 10 mins by colony counting assay (reference value: 58.3 CFU); type: functional
RAW264.7 [17] = test: Antiinflammatory activity in mouse RAW264.7 cells assessed as inhibition of LPS-induced NO production at 5 ug/mL after 24 hrs by spectrophotometric analysis relative to control; type: functional; conditions: RAW264.7, 24 h
Summary of the method: (§3)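 RAW 264.7 cells (1 × 10^7) in RPMI-1640 with 10% FBS and penicillin/streptomycin were treated with peptide (2.5, 5, 10, 20 µg/mL) with or without LPS (E. coli 055:B5, 100 ng/mL) for 24 h. Medium nitrite was measured with Griess reagent at A540 against a NaNO2 standard curve. Control was LPS alone. Mean ± SEM of three separate experiments.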

Pseudomonas aeruginosa [18] = test: Antibacterial activity against Pseudomonas aeruginosa ATCC 27853 after 16 hrs by broth dilution method; type: functional; conditions: ATCC 27853, 16 h
Summary of the method: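 MIC determined by an earlier in-house method. Values are means of three independent experiments, each run in duplicate.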

Staphylococcus aureus [19] = test: Antibacterial activity against Staphylococcus aureus ATCC 2592 treated with CaCl2 after 16 hrs by broth dilution method; type: functional; conditions: ATCC 2592, 16 h; summary of the method: as §1
Escherichia coli [20] = test: Bactericidal activity against Escherichia coli ATCC 25922 at 5 times MIC after 120 mins by colony counting assay (reference value: 1868.3 CFU); type: functional
RAW264.7 [21] = test: Antiinflammatory activity in mouse RAW264.7 cells assessed as inhibition of LPS-induced TNF alpha production after 24 hrs by ELISA; type: functional, cell-based
Summary of the method: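 RAW 264.7 cells (2 × 10^5) were plated and allowed to adhere. They were given peptide (2.5, 5, 10, 20 µg/mL) with or without LPS (E. coli 055:B5, 20 ng/mL) for 24 h. Supernatant TNF-α, IL-6 and MCP-1 were measured by ELISA at A450. Controls were LPS alone and untreated cells. Mean ± SEM of three separate experiments.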

Escherichia coli [22] = test: Bactericidal activity against Escherichia coli ATCC 25922 at 10 times MIC after 20 mins by colony counting assay (reference value: 79.3 CFU); type: functional
Escherichia coli [23] = test: Bactericidal activity against Escherichia coli ATCC 25922 at 10 times MIC after 5 mins by colony counting assay (reference value: 47.7 CFU); type: functional
Escherichia coli [24] = test: Bactericidal activity against Escherichia coli ATCC 25922 at 5 times MIC after 60 mins by colony counting assay (reference value: 296 CFU); type: functional
RAW264.7 [25] = test: Antiinflammatory activity in mouse RAW264.7 cells assessed as inhibition of LPS-induced NO production at 2.5 ug/mL after 24 hrs by spectrophotometric analysis relative to control; type: functional; conditions: RAW264.7, 24 h; summary of the method: as §3
RAW264.7 [26] = test: Antiinflammatory activity in mouse RAW264.7 cells assessed as inhibition of LPS-induced NO production after 24 hrs by spectrophotometric analysis; type: functional, cell-based; summary of the method: as §3
Bacillus subtilis = test: Antibacterial activity against Bacillus subtilis 6633 treated with water after 16 hrs by broth dilution method; type: functional; conditions: Bacillus subtilis, 6633, 16 h; summary of the method: as §1
Escherichia coli [27] = test: Bactericidal activity against Escherichia coli ATCC 25922 at 5 times MIC after 5 mins by colony counting assay (reference value: 47.7 CFU); type: functional

## CC[C@H](C)[C@H](NC(=O)[C@H](Cc1cnc[nH]1)NC(=O)[C@H](CO)NC(=O)[C@@H](NC(=O)[C@@H](NC(=O)[C@@H](NC(=O)[C@@H](NC(=O)[C@H](CCCNC(=N)N)NC(=O)[C@H](CC(C)C)NC(=O)[C@H](CCCCN)NC(=O)[C@H](CCC(=O)O)NC(=O)[C@H](CCCCN)NC(=O)[C@H](CC(C)C)NC(=O)[C@H](CCCCN)NC(=O)[C@@H]1CSSC[C@H](NC(=O)[C@H](CCCCN)NC(=O)[C@@H](N)CCCNC(=N)N)C(=O)N[C@@H](CC(N)=O)C(=O)N[C@@H](Cc2ccccc2)C(=O)N[C@@H](CC(C)C)C(=O)N1)[C@@H](C)O)C(C)C)[C@@H](C)CC)[C@@H](C)O)C(=O)N[C@@H](CC(=O)O)C(=O)N[C@@H](CCCCN)C(=O)N[C@H](C(=O)N[C@@H](CC(C)C)C(=O)N[C@@H](CCCNC(=N)N)C(=O)N1CCC[C@H]1C(=O)N[C@@H](CCC(N)=O)C(=O)NCC(=O)O)C(C)C (H-RKCNFLCKLKEKLRTVITSHIDKVLRPQG-OH; disulfide 3-7)
RAW264.7 [1]
  Activity: 2.7%
Candida albicans [2]
  MIC: 2.35 µg/mL (≈ 0.686 µM)
Staphylococcus aureus [3]
  MIC: 4.69 µg/mL (≈ 1.37 µM)
Staphylococcus aureus [4]
  MIC: 5.48 µM (≈ 18.8 µg/mL)
Escherichia coli [5]
  CFU: 0
Escherichia coli [6]
  MIC: 1.37 µM (≈ 4.69 µg/mL)
Staphylococcus aureus [7]
  MIC: 4.69 µg/mL (≈ 1.37 µM)
Candida albicans [8]
  MIC: 2.74 µM (≈ 9.38 µg/mL)
[9]
  Activity: Dose-dependent effect
Candida albicans [10]
  MIC: 2.35 µg/mL (≈ 0.686 µM)
Pseudomonas aeruginosa [11]
  MIC: 9.38 µg/mL (≈ 2.74 µM)
Escherichia coli [12]
  CFU: 11.3
Escherichia coli [13]
  CFU: 0
Escherichia coli [14]
  Activity: Active
Candida albicans [15]
  MIC: 2.35 µg/mL (≈ 0.686 µM)
Escherichia coli [16]
  CFU: 23.7
RAW264.7 [17]
  inhibition at 5 µg/mL: 30%
Pseudomonas aeruginosa [18]
  MIC: 5.48 µM (≈ 18.8 µg/mL)
Staphylococcus aureus [19]
  MIC: 4.69 µg/mL (≈ 1.37 µM)
Escherichia coli [20]
  CFU: 0
RAW264.7 [21]
  inhibition: Dose-dependent effect
Escherichia coli [22]
  CFU: 0
Escherichia coli [23]
  CFU: 11.3
Escherichia coli [24]
  CFU: 0
RAW264.7 [25]
  inhibition at 2.5 µg/mL: 17%
RAW264.7 [26]
  inhibition: Dose-dependent effect
Bacillus subtilis
  MIC: > 100 µg/mL
Escherichia coli [27]
  CFU: 29.7
